Data taken from ChEMBL document CHEMBL1125323, “Potent V2/V1a vasopressin antagonists with C-terminal ethylenediamine-linked retro-amino acids” (J Med Chem, 1992).
Numbered stars: 1 amine (or outer) side, 2 acyl side, 3 side chain; on linkers, the order of the positions; unused ones are H or OH. Bridge positions count the residues as written; N and C are the ends. Square brackets hold non-standard residues; d marks the D form. Peptide text beside a SMILES is read from it. X1 = O=C(CC1(S[*:2])CCCCC1)[*:1]

How the values were obtained:
[1] = target: T1, Vasopressin receptor (Rattus norvegicus) (UniProt P48974+P30560+Q00788); experiment: Antiantidiuretic potency in terms of measuring changes in urine flow in water-loaded rats under ethanol anesthesia; type: functional
Method in brief: (§1)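 Water-loaded rats under ethanol anesthesia; urine flow followed. USP posterior pituitary reference standard as agonist, all injections intravenous. Effective dose (nmol/kg) is the antagonist dose reducing the response to 2x units of agonist to that of x units alone, interpolated on a log scale between bracketing doses. pA2 = negative log of ED divided by assumed distribution volume 67 mL/kg.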

[2] = target: T2, Vasopressin receptor (Rattus norvegicus, UniProt P48974+P30560+Q00788); experiment: Antivasopressor potency in terms of negative logarithm of the effective doses divided by the estimated volume of distribution; type: functional
Method in brief: (§2)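 Rats anesthetized with urethane, pretreated with phenoxybenzamine; blood pressure responses recorded. USP posterior pituitary reference standard as agonist, given intravenously with antagonist. ED (nmol/kg) is the antagonist dose at which 2x units of agonist match the response to x units without antagonist, log-interpolated from doses above and below. In vivo pA2 uses assumed distribution volume 67 mL/kg.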

[3] = target: T2, Vasopressin receptor; experiment: Antiantidiuretic potency in terms of negative logarithm of the effective doses divided by the estimated volume of distribution; type: functional, Urine; method in brief: as §1
[4] = target: T1, Vasopressin receptor (Rattus norvegicus); experiment: Antivasopressor potency in terms of blood pressure response in rats anesthetized with urethane and pretreated with phenoxybenzamine; type: functional; method in brief: as §2

pA2 [2]	pA2 [3]	SMILES	ED [1] [nM/kg]	ED [4] [nM/kg]
8	7.79	CCOc1ccc(C[C@H]2NC(=O)CC3(CCCCC3)SSC[C@@H](C(=O)N3CCC[C@H]3C(=O)N[C@@H](CCCN=C(N)N)C(=O)NCCN)NC(=O)[C@H](CC(N)=O)NC(=O)[C@H](C(C)C)NC(=O)[C@H](Cc3ccccc3)NC2=O)cc1	1.1	0.69
7.95	7.64	CCOc1ccc(C[C@H]2NC(=O)CC3(CCCCC3)SSC[C@@H](C(=O)N3CCC[C@H]3C(=O)NCCN)NC(=O)[C@H](CC(N)=O)NC(=O)[C@H](C(C)C)NC(=O)[C@H](Cc3ccccc3)NC2=O)cc1	1.6	0.75
8.15	7.07	CCOc1ccc(C[C@H]2NC(=O)CC3(CCCCC3)SSC[C@@H](C(=O)NCCN)NC(=O)[C@H](CC(N)=O)NC(=O)[C@H](C(C)C)NC(=O)[C@H](Cc3ccccc3)NC2=O)cc1	–	–
7.64	6.91	CC(C)[C@@H]1NC(=O)[C@H](Cc2ccccc2)NC(=O)[C@@H](Cc2ccccc2)NC(=O)CC2(CCCCC2)SSC[C@@H](C(=O)NCCNC(=O)[C@@H](N)CCCN=C(N)N)NC(=O)[C@H](CC(N)=O)NC1=O	–	–
7.93	7.61	CCOc1ccc(C[C@H]2NC(=O)CC3(CCCCC3)SSC[C@@H](C(=O)NCCNC(=O)[C@H](CCCN=C(N)N)NC(=O)[C@@H](N)CCCN=C(N)N)NC(=O)[C@H](CC(N)=O)NC(=O)[C@H](C(C)C)NC(=O)[C@H](Cc3ccccc3)NC2=O)cc1	–	–
7.8	7.55	CCOc1ccc(C[C@H]2NC(=O)CC3(CCCCC3)SSC[C@@H](C(=O)NCCNC(=O)[C@@H](N)CCCN)NC(=O)[C@H](CC(N)=O)NC(=O)[C@H](C(C)C)NC(=O)[C@H](Cc3ccccc3)NC2=O)cc1	–	–
7.96	7.87	CCOc1ccc(C[C@H]2NC(=O)CC3(CCCCC3)SSC[C@@H](C(=O)N[C@@H](CCCN=C(N)N)C(=O)NCC(=O)NCCNC(=O)[C@@H](N)CCCN=C(N)N)NC(=O)[C@H](CC(N)=O)NC(=O)[C@H](C(C)C)NC(=O)[C@H](Cc3ccccc3)NC2=O)cc1	–	–
8.15	7.95	CCOc1ccc(C[C@H]2NC(=O)CC3(CCCCC3)SSC[C@@H](C(=O)NCCNC(=O)[C@H](N)CCCN=C(N)N)NC(=O)[C@H](CC(N)=O)NC(=O)[C@H](C(C)C)NC(=O)[C@H](Cc3ccccc3)NC2=O)cc1	–	–

The next lines start with the compound.

SMILES	pA2 [2]	pA2 [3]	ED [1] [nM/kg]	ED [4] [nM/kg]
CCOc1ccc(C[C@H]2NC(=O)CC3(CCCCC3)SSC[C@@H](C(=O)N3CCC[C@H]3C(=O)N[C@@H](CCCN=C(N)N)C(=O)NCCN)NC(=O)[C@H](CC(N)=O)NC(=O)[C@H]([C@@H](C)CC)NC(=O)[C@H](Cc3ccccc3)NC2=O)cc1	8.33	8	0.77	0.32
CCOc1ccc(C[C@H]2NC(=O)CC3(CCCCC3)SSC[C@@H](C(=O)N3CCC[C@H]3C(=O)N[C@@H](CCCN=C(N)N)C(=O)NCC(=O)NCCN)NC(=O)[C@H](CC(N)=O)NC(=O)[C@H](C(C)C)NC(=O)[C@H](Cc3ccccc3)NC2=O)cc1	8.33	7.82	1.2	0.32
CCOc1ccc(C[C@H]2NC(=O)CC3(CCCCC3)SSC[C@@H](C(=O)N3CCC[C@H]3C(=O)N[C@@H](CCCN=C(N)N)C(=O)NCC(N)=O)NC(=O)[C@H](CC(N)=O)NC(=O)[C@H]([C@@H](C)CC)NC(=O)[C@H](Cc3ccccc3)NC2=O)cc1	7.78	7.75	1.2	1.2
CC[C@H](C)[C@@H]1NC(=O)[C@H](Cc2ccccc2)NC(=O)[C@@H](Cc2ccccc2)NC(=O)CC2(CCCCC2)SSC[C@@H](C(=O)N2CCC[C@H]2C(=O)N[C@@H](CCCN=C(N)N)C(=O)NCC(=O)NCCN)NC(=O)[C@H](CC(N)=O)NC1=O	7.58	8.1	0.57	1.8
CCOc1ccc(C[C@H]2NC(=O)CC3(CCCCC3)SSC[C@@H](C(=O)N3CCC[C@H]3C(=O)N[C@@H](CCCN=C(N)N)C(=O)NCC(N)=O)NC(=O)[C@H](CC(N)=O)NC(=O)[C@H](C(C)C)NC(=O)[C@H](Cc3ccccc3)NC2=O)cc1 ([dY](Et)FVNCPRG-NH2; linker N-5 via X1)	8.22	7.81	1.1	0.45
CC[C@H](C)[C@@H]1NC(=O)[C@H](Cc2ccccc2)NC(=O)[C@@H](Cc2ccccc2)NC(=O)CC2(CCCCC2)SSC[C@@H](C(=O)N2CCC[C@H]2C(=O)N[C@@H](CCCN=C(N)N)C(=O)NCC(N)=O)NC(=O)[C@H](CC(N)=O)NC1=O ([dF]FINCPRG-NH2; linker N-5 via X1)	7.86	8.24	0.46	0.99
CC[C@H](C)[C@@H]1NC(=O)[C@H](Cc2ccccc2)NC(=O)[C@@H](Cc2ccccc2)NC(=O)CC2(CCCCC2)SSC[C@@H](C(=O)N2CCC[C@H]2C(=O)N[C@@H](CCCN=C(N)N)C(=O)NCCN)NC(=O)[C@H](CC(N)=O)NC1=O	7.89	8.11	0.55	0.88
